Results: ChEMBL document CHEMBL1123309, “Esters and lactones of phenolic amino carboxylic acids: prodrugs for iron chelation” (J Med Chem, 1986)

Assays:
Rattus norvegicus [1] = test: Percent change in iron levels was determined in feces using iron overload rat model where the route of administration is Intraperitoneal; assay type: functional
[2] = First order rate constant was determined titrimetrically at pH 10.5 in the absence of metal iron; assay type: ADME
Mus musculus [3] = test: BDF1 male mice were administered with 100 mg/kg orally and percent change in iron levels was determined in Urine; assay type: functional; details: route oral
Outline: (§1)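 Male BDF1 mice made iron-overloaded by transfusion of washed, heat-treated (50 °C, 30 min) canine red cells. Dosing began 2 days after the last transfusion, once daily for 7 days, in distilled water or 2% Polysorbate 80 suspension. Daily group urine was collected. Pooled feces were digested in 1 N HCl (90 °C, 30 min). Liver and spleen were homogenized in saline. Iron was measured by atomic absorption and expressed as % change vs transfused controls.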

Mus musculus [4] = test: BDF1 male mice were administered with 50 mg/kg orally and percent change in iron levels was determined in Feces; assay type: functional; details: route oral
Outline: (§2)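 Hypertransfused male BDF1 mice (canine red cells, washed and heated at 50 °C for 30 min) were dosed orally for 7 days with compound in distilled water or a fine suspension with Polysorbate 80 (2% final). Daily group urine and pooled feces (1 N HCl digest, 90 °C, 30 min, triplicate) were collected, and liver and spleen were homogenized. Iron was measured by atomic absorption and reported as % change vs transfused control.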

Mus musculus [5] = test: BDF1 male mice were administered with 50 mg/kg orally and percent change in iron levels was determined in Urine; assay type: functional; details: route oral; outline: as §2
Mus musculus [6] = test: BDF1 male mice were administered with the compound orally and number of survivors was determined out of 10 tested at a dose 100 mg/kg peroral; assay type: functional; details: route oral
Outline: (§3)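 Male BDF1 mice were iron-loaded by transfusion of canine red cells. The cells were heparinised, washed twice in isotonic saline and heated at 50 °C for 30 min. Dosing started two days after the last transfusion, once daily for 7 consecutive days. Compounds were given in distilled water or as a fine aqueous suspension with Polysorbate 80 (2% final). Toxic signs were recorded daily and survivors counted per group.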

[7] = Half life was determined titrimetrically at pH 7.5 in the presence of Fe(III)Half life was determined
Mus musculus [8] = test: BDF1 male mice were administered with 100 mg/kg orally and percent change in iron levels was determined in Feces; assay type: functional; details: route oral; outline: as §1
Mus musculus [9] = test: BDF1 male mice were administered with 25 mg/kg orally and percent change in iron levels was determined in Feces; assay type: functional; details: route oral; outline: as §2
[10] = First order rate constant was determined titrimetrically at pH 7.5 in the presence of Cu(II)
[11] = Half life was determined titrimetrically at pH 10.5 in the presence of Fe(III)Half life was determined (measured in water); assay type: ADME; details: pH 7.5, in the assay text read “pH 7.5” for “pH 10.5”
Outline: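 Metal and chelator were each 5 × 10⁻⁴ M. Constant pH was held with 0.05 M NaOH. Hydrolysis rate came from base consumption, with first-order kinetics.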

Mus musculus [12] = test: BDF1 male mice were administered with the compound orally and number of survivors was determined out of 10 tested at a dose 200 mg/kg peroral; assay type: functional; details: route oral; outline: as §3
Mus musculus [13] = test: BDF1 male mice were administered with the compound orally and number of survivors was determined out of 10 tested at a dose 50 mg/kg peroral; assay type: functional; details: route oral; outline: as §3
Mus musculus [14] = test: BDF1 male mice were administered with 200 mg/kg orally and percent change in iron levels was determined in Spleen; assay type: functional; details: route oral; outline: as §1
Mus musculus [15] = test: BDF1 male mice were administered with 25 mg/kg orally and percent change in iron levels was determined in Urine; assay type: functional; details: route oral; outline: as §2
Mus musculus [16] = test: BDF1 male mice were administered with 100 mg/kg orally and percent change in iron levels was determined in Liver; assay type: functional; details: route oral; outline: as §1
Mus musculus [17] = test: BDF1 male mice were administered with 25 mg/kg orally and percent change in iron levels was determined in Spleen; assay type: functional; details: route oral; outline: as §2
[18] = Half life was determined titrimetrically at pH 7.5 in the presence of Co(II)Half life was determined (measured in water)
[19] = Compound was evaluated for lethal dose after intraperitoneal administration using iron overload rat model; assay type: toxicity, organism-based; details: in vivo, ip
[20] = Half life was determined titrimetrically at pH 7.5 in the presence of Cu(II) Half life was determined
Mus musculus [21] = test: BDF1 male mice were administered with 50 mg/kg orally and percent change in iron levels was determined in Spleen; assay type: functional; details: route oral; outline: as §2
Rattus norvegicus [22] = test: Percent change in iron levels was determined in urine using iron overload rat model where the route of administration is Peroral; assay type: functional
Mus musculus [23] = test: BDF1 male mice were administered with 100 mg/kg orally and percent change in iron levels was determined in Spleen; assay type: functional; details: route oral; outline: as §1
Mus musculus [24] = test: BDF1 male mice were administered with 200 mg/kg orally and percent change in iron levels was determined in Liver; assay type: functional; details: route oral; outline: as §1
[25] = First order rate constant was determined titrimetrically at pH 7.5 in the presence of Zn(II)
[26] = Half life was determined titrimetrically at pH 7.5 in the presence of Zn(II)Half life was determined (measured in water)
Mus musculus [27] = test: BDF1 male mice were administered with 50 mg/kg orally and percent change in iron levels was determined in Liver; assay type: functional; details: route oral; outline: as §2
Mus musculus [28] = test: BDF1 male mice were administered with the compound orally and number of survivors at a dose 25 mg/kg peroral was determined out of 10 tested; assay type: functional; details: route oral; outline: as §3
Mus musculus [29] = test: BDF1 male mice were administered with 25 mg/kg orally and percent change in iron levels was determined in Liver; assay type: functional; details: route oral; outline: as §2
Rattus norvegicus [30] = test: Percent change in iron levels was determined in urine using iron overload rat model where the route of administration is Intraperitoneal; assay type: functional
Mus musculus [31] = test: BDF1 male mice were administered with 200 mg/kg orally and percent change in iron levels was determined in Urine; assay type: functional; details: route oral; outline: as §1
Mus musculus [32] = test: BDF1 male mice were administered with 200 mg/kg orally and percent change in iron levels was determined in Feces; assay type: functional; details: route oral; outline: as §1
Rattus norvegicus [33] = test: Percent change in iron levels was determined in feces using iron overload rat model where the route of administration is Peroral; assay type: functional
[34] = Half life was determined titrimetrically at pH 10.5 in the absence of metal ironHalf life was determined Spectrophotometrically; assay type: ADME
[35] = First order rate constant was determined titrimetrically at pH 7.5 in the presence of Co(II)
Mus musculus [36] = test: BDF1 male mice were administered with the compound and number of survivors was determined at a dose 250 mg/kg peroral out of 10 tested; assay type: functional; details: route oral; outline: as §3
Mus musculus [37] = test: BDF1 male mice were administered with 250 mg/kg orally and percent change in iron levels was determined in Feces; assay type: functional; details: route oral; outline: as §2
Mus musculus [38] = test: BDF1 male mice were administered with 250 mg/kg orally and percent change in iron levels was determined in Liver; assay type: functional; details: route oral; outline: as §2
Mus musculus [39] = test: BDF1 male mice were administered with 250 mg/kg orally and percent change in iron levels was determined in Urine; assay type: functional; details: route oral; outline: as §2
Mus musculus [40] = test: BDF1 male mice were administered with 250 mg/kg orally and percent change in iron levels was determined in Spleen; assay type: functional; details: route oral; outline: as §2

COC(=O)CN(CCN(CC(=O)OC)Cc1ccccc1O)Cc1ccccc1O
Iron change (Rattus norvegicus [1]): 390%
10E2 k1 [2]: 0.325 min⁻¹
Iron change (Mus musculus [3]): 34%
Iron change (Mus musculus [4]): 8%
Iron change (Mus musculus [5]): 49%
No. of survivors (Mus musculus [6]): 10
half-life [7]: 0.328 h
Iron change (Mus musculus [8]): -2%
Iron change (Mus musculus [9]): -10%
10E2 k1 [10]: 0.513 min⁻¹
half-life [11]: 5.4 min
No. of survivors (Mus musculus [12]): 10
No. of survivors (Mus musculus [13]): 10
Iron change (Mus musculus [14]): -29%
Iron change (Mus musculus [15]): 30%
Iron change (Mus musculus [16]): -42%
Iron change (Mus musculus [17]): -7%
half-life [18]: 2.72 h
LD50 [19]: ≥ 800 mg/kg
half-life [20]: 2.25 h
Iron change (Mus musculus [21]): -12%
Iron change (Rattus norvegicus [22]): 588%
Iron change (Mus musculus [23]): -12%
Iron change (Mus musculus [24]): -53%
10E2 k1 [25]: 3.66 min⁻¹
half-life [26]: 0.318 h
Iron change (Mus musculus [27]): -27%
No. of survivors (Mus musculus [28]): 10
Iron change (Mus musculus [29]): -20%
Iron change (Rattus norvegicus [30]): 694%
Iron change (Mus musculus [31]): 127%
Iron change (Mus musculus [32]): -71%
Iron change (Rattus norvegicus [33]): 369%
half-life [34]: 3.57 h
10E2 k1 [35]: 0.436 min⁻¹

O=C(CN(CCN(CC(=O)OCc1ccccc1)Cc1ccccc1O)Cc1ccccc1O)OCc1ccccc1
No. of survivors (Mus musculus [36]): 10
Iron change (Mus musculus [37]): -10%
Iron change (Mus musculus [38]): -10%
Iron change (Mus musculus [39]): 62%
Iron change (Mus musculus [40]): -21%
